Source: ChEMBL document CHEMBL1255289, “In vitro antifungal activities of isavuconazole (BAL4815), voriconazole, and fluconazole against 1,007 isolates of zygomycete, Candida, Aspergillus, Fusarium, and Scedosporium species” (2008)
Converted amounts (≈) assume the structure as drawn.

Tests used:
Assay type in all cases: functional
Aspergillus terreus = assay: Antifungal activity against Aspergillus terreus isolates after 48 hrs by CLSI M38-A procedure based assay
In short: (§1)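 Aspergillus isolates tested by CLSI M38-A broth microdilution at final 0.015–16 µg/ml and 35°C. Plates were read macroscopically at 48 h. The MIC was the lowest concentration producing complete inhibition of growth (MIC-0).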

Aspergillus fumigatus = assay: Antifungal activity against Aspergillus fumigatus isolates after 48 hrs by CLSI M38-A procedure based assay; in short: as §1
Aspergillus flavus = assay: Antifungal activity against Aspergillus flavus isolates after 48 hrs by CLSI M38-A procedure based assay; in short: as §1
Aspergillus niger = assay: Antifungal activity against Aspergillus niger isolates after 48 hrs by CLSI M38-A procedure based assay; in short: as §1
Aspergillus sp. = assay: Antifungal activity against Aspergillus sp. isolates after 48 hrs by CLSI M38-A procedure based assay; in short: as §1
Candida parapsilosis = assay: Antifungal activity against Candida parapsilosis isolates after 48 hrs by CLSI M27-A2 procedure based assay
In short: (§2)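 Candida isolates tested by CLSI M27-A2 broth microdilution at final 0.015–16 µg/ml, or 0.125–128 µg/ml for the comparator azole. Incubation was at 35°C with a visual read at 48 h. MIC-2 was the lowest concentration giving a prominent turbidity drop, about 50% growth inhibition.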

Candida albicans = assay: Antifungal activity against Candida albicans isolates after 48 hrs by CLSI M27-A2 procedure based assay; in short: as §2
Mucor [1] = assay: Antifungal activity against Mucor isolates assessed as lowest compound concentration that produced complete inhibition of microbial growth after 24 hrs by CLSI M38-A procedure based assay
In short: (§3)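 Zygomycete isolates subcultured on potato dextrose or Sabouraud agar, then tested by CLSI M38-A broth microdilution. Drugs were serially diluted in plates at final 0.015–16 µg/ml and incubated at 35°C. Plates were read by eye at 24 h. MIC-0 was the lowest concentration giving complete growth inhibition.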

Mucor [2] = assay: Antifungal activity against Mucor isolates assessed as lowest compound concentration that produced slight growth or approximately 25% of that of growth control after 24 hrs by CLSI M38-A procedure based assay
In short: (§4)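 Clinical isolates were kept at –70°C as spore suspensions in sterile water and subcultured on potato dextrose or Sabouraud agar before testing. Broth microdilution used DMSO stocks in trays stored at –70°C, with final drug 0.015–16 µg/ml.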

Rhizopus [3] = assay: Antifungal activity against Rhizopus isolates assessed as lowest compound concentration that produced complete inhibition of microbial growth after 24 hrs by CLSI M38-A procedure based assay; in short: as §3
Rhizopus [4] = assay: Antifungal activity against Rhizopus isolates assessed as lowest compound concentration that produced slight growth or approximately 25% of that of growth control after 24 hrs by CLSI M38-A procedure based assay
In short: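 Rhizopus isolates tested by CLSI M38-A broth microdilution at final 0.015–16 µg/ml, 35°C, read by eye at 24 h.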

Absidia [5] = assay: Antifungal activity against Absidia isolates assessed as lowest compound concentration that produced complete inhibition of microbial growth after 24 hrs by CLSI M38-A procedure based assay; in short: as §3
Absidia [6] = assay: Antifungal activity against Absidia isolates assessed as lowest compound concentration that produced slight growth or approximately 25% of that of growth control after 24 hrs by CLSI M38-A procedure based assay; in short: as §4
Cunninghamella [7] = assay: Antifungal activity against Cunninghamella isolates assessed as lowest compound concentration that produced complete inhibition of microbial growth after 24 hrs by CLSI M38-A procedure based assay; in short: as §3
Cunninghamella [8] = assay: Antifungal activity against Cunninghamella isolates assessed as lowest compound concentration that produced slight growth or approximately 25% of that of growth control after 24 hrs by CLSI M38-A procedure based assay; in short: as §4
Syncephalastrum [9] = assay: Antifungal activity against Syncephalastrum isolates assessed as lowest compound concentration that produced complete inhibition of microbial growth after 24 hrs by CLSI M38-A procedure based assay; in short: as §3
Syncephalastrum [10] = assay: Antifungal activity against Syncephalastrum isolates assessed as lowest compound concentration that produced slight growth or approximately 25% of that of growth control after 24 hrs by CLSI M38-A procedure based assay; in short: as §4
Scedosporium apiospermum [11] = assay: Antifungal activity against Scedosporium apiospermum isolates assessed as lowest compound concentration that produced complete inhibition of microbial growth after 24 hrs by CLSI M38-A procedure based assay
Scedosporium apiospermum [12] = assay: Antifungal activity against Scedosporium apiospermum isolates assessed as lowest compound concentration that produced slight growth or approximately 25% of that of growth control after 24 hrs by CLSI M38-A procedure based assay
[13] = Lodderomyces parapsilosis, 48 h

Which results are given for `C[C@@H](c1nc(-c2ccc(C#N)cc2)cs1)[C@](O)(Cn1cncn1)c1cc(F)ccc1F` [ISAVUCONAZOLE]?
MFC50 (Aspergillus terreus): 1 µg/mL (≈ 2.29 µM); MFC90 (Aspergillus terreus): 1 µg/mL (≈ 2.29 µM); MFC (Aspergillus terreus; Aspergillus terreus, 48 h): 0.25 µg/mL (≈ 0.571 µM); MIC50 (Aspergillus terreus; Aspergillus terreus, 48 h): 1 µg/mL (≈ 2.29 µM); MIC90 (Aspergillus terreus; Aspergillus terreus, 48 h): 1 µg/mL (≈ 2.29 µM); MFC50 (Aspergillus fumigatus): 1 µg/mL (≈ 2.29 µM); MFC90 (Aspergillus fumigatus): 1 µg/mL (≈ 2.29 µM); MFC (Aspergillus fumigatus; Aspergillus fumigatus, 48 h): 0.125 µg/mL (≈ 0.286 µM); MIC50 (Aspergillus fumigatus; Aspergillus fumigatus, 48 h): 1 µg/mL (≈ 2.29 µM); MIC90 (Aspergillus fumigatus; Aspergillus fumigatus, 48 h): 1 µg/mL (≈ 2.29 µM); MFC50 (Aspergillus flavus): 1 µg/mL (≈ 2.29 µM); MFC90 (Aspergillus flavus): 1 µg/mL (≈ 2.29 µM); MFC (Aspergillus flavus; Aspergillus flavus, 48 h): 0.5 µg/mL (≈ 1.14 µM); MIC50 (Aspergillus flavus; Aspergillus flavus, 48 h): 1 µg/mL (≈ 2.29 µM); MIC90 (Aspergillus flavus; Aspergillus flavus, 48 h): 1 µg/mL (≈ 2.29 µM); MFC50 (Aspergillus niger): 1 µg/mL (≈ 2.29 µM); MFC90 (Aspergillus niger): 2 µg/mL (≈ 4.57 µM); MFC (Aspergillus niger; Aspergillus niger, 48 h): 0.25 µg/mL (≈ 0.571 µM); MIC50 (Aspergillus niger; Aspergillus niger, 48 h): 1 µg/mL (≈ 2.29 µM); MIC90 (Aspergillus niger; Aspergillus niger, 48 h): 2 µg/mL (≈ 4.57 µM); MFC (Aspergillus sp.): 0.25 µg/mL (≈ 0.571 µM); MIC (Aspergillus sp.): 0.25 µg/mL (≈ 0.571 µM); MFC50 (Candida parapsilosis): 4 µg/mL (≈ 9.14 µM); MFC90 (Candida parapsilosis): 16 µg/mL (≈ 36.6 µM); MFC (Candida parapsilosis; [13]): 0.03 µg/mL (≈ 0.0686 µM); MIC (Candida parapsilosis; [13]): < 0.015 µg/mL; MIC50 (Candida parapsilosis; [13]): < 0.015 µg/mL; MIC90 (Candida parapsilosis; [13]): 0.03 µg/mL (≈ 0.0686 µM); MFC50 (Candida albicans): >16 µg/mL; MFC90 (Candida albicans): >16 µg/mL; MFC (Candida albicans; Candida albicans, 48 h): 0.03 µg/mL (≈ 0.0686 µM); MIC50 (Candida albicans; Candida albicans, 48 h): 0.03 µg/mL (≈ 0.0686 µM); MIC90 (Candida albicans; Candida albicans, 48 h): < 0.015 µg/mL; MFC50 (Mucor [1]): 8 µg/mL (≈ 18.3 µM); MFC90 (Mucor [1]): >16 µg/mL; MFC (Mucor [1]; Mucor, 24 h): 2 µg/mL (≈ 4.57 µM); MIC50 (Mucor [1]; Mucor, 24 h): 2 µg/mL (≈ 4.57 µM); MIC90 (Mucor [1]; Mucor, 24 h): 16 µg/mL (≈ 36.6 µM); MIC50 (Mucor [2]): 1 µg/mL (≈ 2.29 µM); MIC90 (Mucor [2]): 8 µg/mL (≈ 18.3 µM); MFC50 (Rhizopus [3]): 4 µg/mL (≈ 9.14 µM); MFC90 (Rhizopus [3]): >16 µg/mL; MFC (Rhizopus [3]; Rhizopus, 24 h): 1 µg/mL (≈ 2.29 µM); MIC (Rhizopus [3]; Rhizopus, 24 h): 1 µg/mL (≈ 2.29 µM); MIC50 (Rhizopus [3]; Rhizopus, 24 h): 1 µg/mL (≈ 2.29 µM); MIC90 (Rhizopus [3]; Rhizopus, 24 h): 16 µg/mL (≈ 36.6 µM); MIC (Rhizopus [4]): 0.5 µg/mL (≈ 1.14 µM); MIC50 (Rhizopus [4]): 0.5 µg/mL (≈ 1.14 µM); MIC90 (Rhizopus [4]): 4 µg/mL (≈ 9.14 µM); MFC (Absidia [5]): 4 µg/mL (≈ 9.14 µM); MIC (Absidia [5]): 1 µg/mL (≈ 2.29 µM); MIC (Absidia [6]): 0.5 µg/mL (≈ 1.14 µM); MFC (Cunninghamella [7]): 16 µg/mL (≈ 36.6 µM); MIC (Cunninghamella [7]): 2 µg/mL (≈ 4.57 µM); MIC (Cunninghamella [8]): 0.5 µg/mL (≈ 1.14 µM); MFC (Syncephalastrum [9]): 1 µg/mL (≈ 2.29 µM); MIC (Syncephalastrum [9]): 0.25 µg/mL (≈ 0.571 µM); MIC (Syncephalastrum [10]): 0.125 µg/mL (≈ 0.286 µM); MFC50 (Scedosporium apiospermum [11]): 8 µg/mL (≈ 18.3 µM); MFC90 (Scedosporium apiospermum [11]): >16 µg/mL; MFC (Scedosporium apiospermum [11]; Scedosporium apiospermum, 24 h): 2 µg/mL (≈ 4.57 µM); MIC50 (Scedosporium apiospermum [11]; Scedosporium apiospermum, 24 h): 4 µg/mL (≈ 9.14 µM); MIC90 (Scedosporium apiospermum [11]; Scedosporium apiospermum, 24 h): 4 µg/mL (≈ 9.14 µM); MIC50 (Scedosporium apiospermum [12]): 1 µg/mL (≈ 2.29 µM)
